How the values were obtained:
NTERA-2 ECCs = assay: Immunoblotting of total cell extracts; type: cell-based, human; settings: NTERA-2, 1 μM Adriamycin, 24 h
How it was run: (§1)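 Cells were cultured with 2.5 μM test compound for up to 96 h, and attached plus unattached cells were pooled. Whole-cell RIPA lysates were run on 4–12% Bis-Tris gels, transferred to nitrocellulose and blocked in 5% milk/TBS. Primary antibodies went on overnight at 4°C, followed by infrared secondary antibodies and imager quantitation. Each blot carried untreated U2OS as a shared standard, with Ponceau-S histones for normalization and lighter exposures for quantitation. Adriamycin for 24 h (NTERA-2 1 μM, H108 2 μM) served as a DNA-break control.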

H108 fibroblasts = assay: Immunoblotting of total cell extracts; type: cell-based, human; settings: H108 fibroblasts; 2.5 μM WX8 or 2 μM Adriamycin 24 h
How it was run: as §1

`COc1cccc2c1C(=O)c1c(O)c3c(c(O)c1C2=O)C[C@@](O)(C(=O)CO)C[C@@H]3O[C@H]1C[C@H](N)[C@H](O)[C@H](C)O1` [Adriamycin, doxorubicin] was tested, and the CASP3 cleaved (NTERA-2 ECCs) was over 90%, the CASP3 cleavage (H108 fibroblasts) was “Neither WX8 nor Adriamycin induced cleavage” and the PARP cleavage (H108 fibroblasts) was “Neither WX8 nor Adriamycin induced cleavage”.
